Experimental data as given in PMC3074116 (Translational stroke research, 2011).

Tests used:
[1] = Metabolic stability in rat microsomes; assay type: in vitro ADME; conditions: 1 μM; for metabolic stability (in words): male Sprague–Dawley rat microsomal preparation; for percent of parent remaining: HPLC/MS
How it was run: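 Incubated at 1 μM for 30 min at 37°C with pooled liver microsomes from non-induced male Sprague–Dawley rats. Parent loss measured by HPLC-MS on a C18 column at 50°C (water/0.1% formic acid; acetonitrile/0.07% formic acid). Triplicate percent parent remaining; ranked low (100–65%), moderate (65–45%) or high (<45%) metabolism.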

H4IIE cells [2] = conditions: 24-h exposure, n=7 replicates
HT22 cells [3] = conditions: read-out: EC50 neuroprotection, glutamate (5 mM); cited from earlier work
P-glycoprotein (PgP) = assay: P-glycoprotein binding using the MTT assay with and without cyclosporin A; conditions: 50 μM, 24-h exposure, n=7; for % Control (compound+CSA): with CSA; for % Control (compound): without CSA
rat cognition assay = conditions: 10 mg/kg by gavage; cited from earlier work
HT22 cells [4] = conditions: cited from earlier work
H4IIE cells [5] = assay: CTox ranking; assay type: cell-based, rat; conditions: generated from TC50 values by proprietary algorithm
[6] = Solubility in culture medium; assay type: physicochemical; conditions: for soluble up to and including: culture medium with 10% bovine serum and 10% calf serum, 37°C
H4IIE cells [7] = assay: Lipid peroxidation measured as 8-isoprostane; assay type: cell-based, rat; conditions: 1–300 μM
H4IIE cells [8] = conditions: for Cell number (cell mass) TC50: 24-h exposure, n=7 replicates
[9] = test system: rabbit embolic stroke model; conditions: cited from earlier work
H4IIE cells [10] = conditions: 24-h exposure, GST leakage, n=3 replicates
H4IIE cells [11] = assay: Intracellular glutathione; assay type: cell-based, rat; conditions: for GSH content TC50: 24-h exposure; for effect on intracellular GSH content: 1–300 μM
[12] = 100 mg/kg single bolus injection

Row | Structure (SMILES) | metabolic stability (in words) [1] | percent of parent remaining ([1]; rat microsomes, 30 min at 37°C) [%] | % Control (compound+CSA) (P-glycoprotein (PgP)) [%] | % Control (compound) (P-glycoprotein (PgP)) [%] | CTox value (sustained concentration expected to produce toxicity in a rat 14-day repeat dose study) (H4IIE cells [5]) [µM] | soluble up to and including [6] [µM] | effect on 8-isoprostane (lipid peroxidation) (H4IIE cells [7]) | Cell number (cell mass) TC50 (H4IIE cells [8]) [µM] | MemTox TC50 (H4IIE cells [10]) [µM] | GSH content TC50 (H4IIE cells [11]) [µM] | effect on intracellular GSH content (H4IIE cells [11]) | also measured
1 | COc1cc(C=Cc2cc(/C=C/c3ccc(O)c(OC)c3)nn2-c2ccccc2)ccc1O [CNB-001] | metabolically unstable | 42 | 79.0 | 79.9 | 42 | ≥ 100 | did not have any effect | 88 | 193 | 76 |  | metabolism ranking ([1]; rat microsomes, 30 min at 37°C): high (<45% as high); MTT TC50 (H4IIE cells [2]): 131 µM; EC50 (HT22 cells [3]): 0.7 µM; object recognition index (rat cognition assay): significantly increased; effect on GSH levels in HT22 cells (HT22 cells [4]): no effect; solubility at 300 μM ([6]; culture medium, 300 μM): not completely soluble; concentration with apparent inhibition of EROD activity (Cytochrome P450 1A1/2; Fig. 2): above 10 μM; IC50 (Cytochrome P450 1A1/2; read-out: EROD activity inhibition IC50, H4IIE cells): ~25 µM; acute toxicity [9, 12]: without any signs of acute toxicity; behavior [9, 12]: significant behavioral improvement
2 | CC1=NN(c2ccccc2)C(=O)C1 [Radicut, 3-Methyl-1-phenyl-2-pyrazolin-5-one] | metabolically unstable | 28 | 94.8 | 95.9 | > 300 |  | no effect | >300 | >300 | > 300 | no effect | solubility [6]: ≥ 300 µM; decrease in cell proliferation (H4IIE cells [8]; 300-μM exposure): 30%; time of administration following embolization at which still active [9]: 3 h
3 | CC(C)(C)[N+]([O-])=Cc1ccc(S(=O)(=O)[O-])cc1S(=O)(=O)[O-].[Na+].[Na+] [NXY-059, Disodium 4-[[(1,1,-dimethylethyl)imino]methyl]benzene-1,3-disulfonate N-oxide] | very stable metabolically | 93 | 93.6 | 100.0 | > 300 | ≥ 300 | no effect | >300 | >300 | > 300 | no effect | maximum therapeutic window ([9]; time following embolization): 1 h
